Reference: ChEMBL document CHEMBL3872285, “Discovery of a Potent, Selective, and Orally Available PI3Kδ Inhibitor for the Treatment of Inflammatory Diseases” (ACS Med Chem Lett, 2017)

What was measured:
[1] = Drug metabolism in human liver microsomes assessed as disappearance of parent compound at 5 uM after 30 mins in presence of NADPH by UPLC-MS/MS analysis
[2] = Drug metabolism in rat liver microsomes assessed as disappearance of parent compound at 5 uM after 30 mins in presence of NADPH by UPLC-MS/MS analysis
[3] = molecular target: T1, Phosphatidylinositol 4,5-bisphosphate 3-kinase catalytic subunit delta isoform (Homo sapiens, UniProt O00329); test: Inhibition of PI3Kdelta in human THP1 cells assessed as reduction in MCSF-stimulated akt phosphorylation at Thr308 preincubated for 30 mins followed by MCSF stimulation for 3 mins by ELISA; format: cell-based, THP-1
T1 sequence (O00329 whole entry): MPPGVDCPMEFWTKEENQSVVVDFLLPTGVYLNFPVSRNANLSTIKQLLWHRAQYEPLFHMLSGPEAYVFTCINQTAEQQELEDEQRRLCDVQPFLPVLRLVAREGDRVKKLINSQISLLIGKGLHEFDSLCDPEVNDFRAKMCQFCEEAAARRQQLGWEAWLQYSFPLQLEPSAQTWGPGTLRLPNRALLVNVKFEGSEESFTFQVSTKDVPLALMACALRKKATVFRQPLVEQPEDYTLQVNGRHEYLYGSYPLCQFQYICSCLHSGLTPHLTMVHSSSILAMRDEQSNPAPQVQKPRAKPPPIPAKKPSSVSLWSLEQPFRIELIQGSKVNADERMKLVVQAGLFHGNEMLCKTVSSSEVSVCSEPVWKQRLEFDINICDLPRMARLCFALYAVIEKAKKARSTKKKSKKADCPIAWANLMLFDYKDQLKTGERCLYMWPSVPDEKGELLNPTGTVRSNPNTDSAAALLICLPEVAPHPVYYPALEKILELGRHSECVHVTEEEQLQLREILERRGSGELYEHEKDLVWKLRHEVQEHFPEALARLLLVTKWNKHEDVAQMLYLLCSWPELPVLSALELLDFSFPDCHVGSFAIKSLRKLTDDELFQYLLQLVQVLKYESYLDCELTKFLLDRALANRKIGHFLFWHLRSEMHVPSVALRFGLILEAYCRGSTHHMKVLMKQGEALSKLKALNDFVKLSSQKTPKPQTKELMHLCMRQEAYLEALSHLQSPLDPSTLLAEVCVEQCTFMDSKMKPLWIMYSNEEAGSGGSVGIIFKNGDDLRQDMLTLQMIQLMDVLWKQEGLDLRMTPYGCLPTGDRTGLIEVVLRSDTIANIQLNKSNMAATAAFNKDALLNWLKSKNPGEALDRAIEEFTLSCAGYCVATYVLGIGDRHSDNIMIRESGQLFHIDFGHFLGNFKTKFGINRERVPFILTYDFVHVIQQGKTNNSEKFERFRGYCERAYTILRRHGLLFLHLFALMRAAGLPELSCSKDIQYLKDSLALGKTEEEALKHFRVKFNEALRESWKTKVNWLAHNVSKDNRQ
In short: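 THP-1 cells exposed to compound for 30 min, then stimulated with MCSF at EC80 for 3 min; lysates assayed by ELISA for pAkt (Thr308).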

[4] = molecular target: PI3-kinase p110-delta/p85-alpha (Homo sapiens, UniProt O00329); test: Inhibition of full length recombinant human N-terminal His6-tagged PI3K p110delta/human p85alpha expressed in baculovirus infected sf21 cells using PIP2 as substrate preincubated for 30 mins followed by substrate addition by HTRF assay
[5] = AUC in Wistar rat at 1 mg/kg, iv; format: ADME, organism-based; details: in vivo
In short: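 Wistar rats received a single 1 mg/kg intravenous dose. Plasma samples were collected and AUC was calculated from them, along with half-life, clearance and steady-state volume of distribution. Values are means of two animals (n=2).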

[6] = Oral bioavailability in Wistar rat at 1 mg/kg administered via gavage; format: ADME, organism-based; details: in vivo
[7] = Half life in Wistar rat at 1 mg/kg, iv; format: ADME, organism-based; details: in vivo
Rattus norvegicus [8] = test: In vivo inhibition of PI3Kdelta in Wistar rat assessed as reduction in ConA-induced increase in plasma IL2 production administered through oral gavage 1 hr prior to ConA measured 90 mins post ConA challenge by ELISA; format: functional; details: read-out: ID50 (the source's name)
Rattus norvegicus [9] = test: Anti-inflammatory activity in Brown Norway rat assessed as reduction in OVA-induced eosinophil infilteration to bronchoalveolar lavage administered orally bid 1 hr prior to OVA challenge on day 14 and 6 hrs post OVA challenge on day 21 measured 24 hrs post last OVA challenge by microscopic method; format: functional; details: po, read-out: ID50 (the source's name)
[10] = Half life in Beagle dog at 1 mg/kg, iv through bolus administration; format: ADME, organism-based, Canis lupus familiaris; details: in vivo
[11] = AUC in Beagle dog at 1 mg/kg, iv through bolus administration; format: ADME, organism-based, Canis lupus familiaris; details: in vivo
[12] = Apparent volume of distribution in Beagle dog at 1 mg/kg, iv through bolus administration; format: ADME, organism-based, Canis lupus familiaris; details: in vivo, read-out: Vz
[13] = Apparent volume of distribution in Wistar rat at 1 mg/kg, iv; format: ADME, organism-based; details: in vivo, read-out: Vz
[14] = Volume of distribution at steady state in Wistar rat at 1 mg/kg, iv; format: ADME, organism-based; details: in vivo, read-out: Vdss
[15] = Clearance in Wistar rat at 1 mg/kg, iv; details: in vivo

Chain of PI3-kinase p110-delta/p85-alpha (P27986 whole entry, one chain of several): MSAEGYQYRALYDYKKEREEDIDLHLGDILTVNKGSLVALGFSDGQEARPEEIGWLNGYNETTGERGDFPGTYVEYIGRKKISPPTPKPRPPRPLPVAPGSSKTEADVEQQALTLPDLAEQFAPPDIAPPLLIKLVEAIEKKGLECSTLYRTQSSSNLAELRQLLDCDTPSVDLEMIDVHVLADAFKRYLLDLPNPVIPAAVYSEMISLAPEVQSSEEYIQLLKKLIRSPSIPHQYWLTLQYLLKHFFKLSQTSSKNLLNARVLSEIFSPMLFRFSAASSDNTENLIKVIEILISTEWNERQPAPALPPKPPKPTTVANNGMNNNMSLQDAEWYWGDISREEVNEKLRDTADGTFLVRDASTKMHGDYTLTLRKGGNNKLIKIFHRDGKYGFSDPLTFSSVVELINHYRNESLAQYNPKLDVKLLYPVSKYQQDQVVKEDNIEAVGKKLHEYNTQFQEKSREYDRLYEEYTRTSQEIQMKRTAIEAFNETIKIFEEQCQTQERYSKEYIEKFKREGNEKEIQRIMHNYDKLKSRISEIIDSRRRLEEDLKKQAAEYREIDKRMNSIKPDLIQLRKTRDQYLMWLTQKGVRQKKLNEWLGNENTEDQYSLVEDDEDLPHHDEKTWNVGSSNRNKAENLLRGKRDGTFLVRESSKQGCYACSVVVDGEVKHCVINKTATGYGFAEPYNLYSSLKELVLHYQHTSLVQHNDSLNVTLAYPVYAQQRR

SMILES | metabolised at 0.5 h, 5 µM [1] | metabolised at 0.5 h, 5 µM [2] | IC50 [3] | IC50 [4] | other results
C[C@H](Nc1ncnc(N)c1C#N)c1nn2c(C(F)(F)F)ccc2c(=O)n1-c1ccccc1 |  |  | 380 nM | 71 nM | 
CC[C@@H](Nc1ncnc2[nH]cnc12)c1nn2cccc2c(=O)n1-c1ccccc1 | 30% | 32% |  | 1800 nM | 
CC[C@H](Nc1ncnc2[nH]cnc12)c1nc2cccc(F)c2c(=O)n1-c1ccccc1 [IDELALISIB] |  |  |  |  | AUC [5]: 512 ng·h/mL; bioavailability [6]: 68%; half-life [7]: 0.8 h; ED50 (Rattus norvegicus [8]): 1.6 mg/kg; ED50 (Rattus norvegicus [9]): 15 mg/kg; half-life [10]: 1.6 h; AUC [11]: 924 ng·h/mL; Vd [12]: 2.5 L/kg; Vd [13]: 2.2 L/kg
C[C@H](Nc1nc(N)nc(N)n1)c1nn2cccc2c(=O)n1-c1ccccc1 | 33% | 25% | 76 nM | 91 nM | 
C[C@H](Nc1cc(N)ncn1)c1nn2cccc2c(=O)n1-c1ccccc1 |  |  |  | 1200 nM | 
C[C@H](Nc1ncnc(N)c1C#N)c1nn2ccnc2c(=O)n1-c1ccccc1 | 23% | 14% | 210 nM | 57 nM | 
N#Cc1c(N)ncnc1NC1(c2nn3cccc3c(=O)n2-c2ccccc2)CC1 |  |  |  | 3400 nM | 
Cc1ccn2nc(C(C)n3cnc4c(N)ncnc43)n(-c3ccccc3)c(=O)c12 (stereo not drawn) |  |  |  | 75 nM | 
N#Cc1c(N)ncnc1NC(CC(F)(F)F)c1nn2cccc2c(=O)n1-c1ccccc1 (stereo not drawn) |  |  | 1600 nM | 610 nM | 
C[C@H](Nc1ncnc2[nH]ccc12)c1nn2cccc2c(=O)n1-c1ccccc1 | 49% | 44% | 150 nM | 52 nM | 
C[C@H](Nc1ncnc(N)c1C#N)c1nn2cc(F)cc2c(=O)n1-c1ccccc1 | 34% | 23% | 51 nM | 17 nM | 
CC[C@H](Nc1ncnc2[nH]cnc12)c1nn2cccc2c(=O)n1-c1ccccc1 | 49% | 38% |  | 25 nM | 
C[C@H](Nc1ncnc(N)c1C#N)c1nn2cccc2c(=O)n1-c1ccccc1 | 24% | 15% |  |  | AUC [5]: 386 ng·h/mL; Vd [14]: 1.9 L/kg; clearance [15]: 43.5 mL/min/kg; half-life [7]: 0.9 h
Cc1ccccc1-n1c(Cn2cnc3c(N)ncnc32)nn2ccc(C)c2c1=O |  |  |  | 110 nM | 
C[C@H](Nc1ncnc(N)c1F)c1nn2cccc2c(=O)n1-c1ccccc1 |  |  | 210 nM | 73 nM | 
N#Cc1c(N)ncnc1N1CC(F)(F)C[C@H]1c1nn2cccc2c(=O)n1-c1ccccc1 | 35% | 30% | 370 nM | 31 nM | 
C[C@H](Nc1ccnc2ccnn12)c1nn2cccc2c(=O)n1-c1ccccc1 | 86% | 100% |  | 60 nM | 

Second part, led by results:

metabolised at 0.5 h, 5 µM [1] | metabolised at 0.5 h, 5 µM [2] | IC50 [3] | IC50 [4] | SMILES | other results
31% | 24% | 51 nM | 13 nM | N#Cc1c(N)ncnc1NC(CO)c1nn2cccc2c(=O)n1-c1ccccc1 (single isomer, unassigned) | 
30% | 18% | 7 nM | 10 nM | C[C@H](Nc1ncnc2[nH]cnc12)c1nn2cccc2c(=O)n1-c1ccccc1 | 
80% | 44% | 1.6 nM | 1.1 nM | Cc1ccn2nc([C@H](C)Nc3ncnc(N)c3C#N)n(-c3ccccc3)c(=O)c12 | 
32% | 32% | 18 nM | 11 nM | CC[C@H](Nc1ncnc(N)c1C#N)c1nn2cccc2c(=O)n1-c1ccccc1 | 
23% | 7% | 35 nM | 4.3 nM | C[C@H](Nc1ncnc(N)c1C#N)c1nn2ccc(CO)c2c(=O)n1-c1ccccc1 | 
26% | 30% | 6.5 nM | 3.1 nM | C[C@H](Nc1nc(N)nc2[nH]cnc12)c1nn2cccc2c(=O)n1-c1ccccc1 | 
43% | 51% |  | 12 nM | C[C@H](Nc1ncnc(N)c1C(F)(F)F)c1nn2cccc2c(=O)n1-c1ccccc1 | 
82% | 54% | 11 nM | 8.8 nM | Cc1ccc2c(=O)n(-c3ccccc3)c([C@H](C)Nc3ncnc(N)c3C#N)nn12 | 
48% | 46% | 6.6 nM | 4.6 nM | N#Cc1c(N)ncnc1N1CCC[C@H]1c1nn2cccc2c(=O)n1-c1ccccc1 | 
22% | 24% | 11 nM | 4 nM | C[C@H](Nc1ncnc(N)c1C#N)c1nn2c(C#N)ccc2c(=O)n1-c1ccccc1 | 
7% |  | 16 nM | 4.8 nM | N#Cc1c(N)ncnc1N[C@@H](CCO)c1nn2cccc2c(=O)n1-c1ccccc1 | AUC [5]: 450 ng·h/mL; Vd [14]: 1.6 L/kg; clearance [15]: 36.8 mL/min/kg; half-life [7]: 1.1 h
13% | 9% | 3.8 nM | 1.1 nM | C[C@H](Nc1ncnc(N)c1C#N)c1nn2ccc(F)c2c(=O)n1-c1ccccc1 | 
58% | 48% | 47 nM | 9 nM | C[C@H](Nc1ncnc2[nH]cc(F)c12)c1nn2cccc2c(=O)n1-c1ccccc1 | 
